A selection: hits, their analogues and other compounds. The true share with any hit is near 3.3%.
NRP1-CendR mod: modulators of CendR peptide binding to human neuropilin-1. 360,000 compounds, 0.85% hits. inhibition, % at 25 µM. O14786. FAM-RPARPAR peptide binding to NRP-1, fluorescence polarization;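 active means inhibition or corrected inhibition above about 18%, plus a signal ratio from 0.5 to 1.5, limit read from the data, passing the limit was not always enough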
PfM18AAP inh: blocks P. falciparum M18 aspartyl aminopeptidase; recombinant PfM18AAP, H-Glu-NHMec fluorogenic cleavage; inhibition, % at 7.35 µM; 290,000 compounds, 1.2% hits;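 active means inhibition above the campaign mean inhibition over all tested compounds plus 3 SD, cut at about 28% in these data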;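 further: 0% = plate median of test compound wells and 100% = 2 mM ZnCl2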
Lipid droplet: modulators of hepatic lipid droplet formation; AML12 mouse hepatocytes, oleate lipid droplets, BODIPY imaging; inhibition, % at 6.5 µM; 240,000 compounds, 0.4% hits;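 active means lipid droplet intensity inhibited by at least 50%, with more than 500 cells counted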
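Assay system: AML12 mouse liver cells | Compound: 6.5 µM single-point dosing | Schedule: Overnight exposure | Technique: Fluorescence imaging, 20x objective, two fields per well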
HTR2A ag: agonists of mouse serotonin 5-HT2A receptor (HTR2A). P35363. CHO-K1 mHTR2A beta-arrestin complementation, luminescence; percent of 30 µM serotonin response. activation, % at 7.6 µM. 360,000 compounds, 0.66% hits;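 active means activation above a run cutoff, the mean activation of all tested compounds plus 3 SD, cut at about 14% in these data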;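 further: 0% = plate median of compound wells and 100% = 30 µM serotonin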
Target sequence (P35363 whole entry, looked up): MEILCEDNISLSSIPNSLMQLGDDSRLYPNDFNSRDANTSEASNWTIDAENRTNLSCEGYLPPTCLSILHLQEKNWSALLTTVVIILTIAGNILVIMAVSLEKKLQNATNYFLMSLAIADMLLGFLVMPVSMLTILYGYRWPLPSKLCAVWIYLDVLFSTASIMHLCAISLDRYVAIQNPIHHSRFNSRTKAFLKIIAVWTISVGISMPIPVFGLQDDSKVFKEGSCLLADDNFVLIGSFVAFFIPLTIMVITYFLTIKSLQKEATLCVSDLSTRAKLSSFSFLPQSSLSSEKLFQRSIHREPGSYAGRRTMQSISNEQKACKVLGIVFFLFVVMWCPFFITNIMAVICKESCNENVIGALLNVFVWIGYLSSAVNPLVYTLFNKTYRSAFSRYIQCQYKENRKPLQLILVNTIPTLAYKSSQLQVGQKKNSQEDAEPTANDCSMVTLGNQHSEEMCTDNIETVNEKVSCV
Arrestin-AP2 inh: human beta-arrestin and AP2 interaction inhibition | FITC-arrestin peptide / GST-AP2 beads, flow cytometry; AP2 beta2 appendage carries R879A mutation | inhibition, % at 10 µM | 340,000 compounds, 0.31% hits | AID 504490;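 active means inhibition above a set limit, near 3 SD of compounds lacking own fluorescence, cut at about 54% in these data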;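 further: plate controls were DMSO wells for no effect and 5 µM unlabelled arrestin peptide for full effect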
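System: GST-AP2 R879A bound to glutathione beads, E. coli-expressed. Also added: 50 nM FITC-arrestin peptide. Schedule: compound with beads 12 min RT, then probe 1 h RT. Signal: bead flow cytometry, FITC channel. Read-out basis: percent response.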
sPLA2-III inh: Inhibits HGIII-sPLA2 liposome hydrolysis, primary screen; inhibition, % at 12.2 µM; Q9NZ20; AID 743126; 370,000 compounds, 0.56% hits; QFRET BODIPY PC-A2 liposome hydrolysis, fluorescence;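 active means inhibition above mean plus 3 SD of compounds lying within the high and low control bounds, cut at about 19% in these data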;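 further: 0% = median of test compound wells and 100% = no enzyme DMSO wells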
sPLA2 confirm: human GIII-sPLA2 inhibition, confirmation; inhibition, % at 12.2 µM; shares compounds with sPLA2-III inh; 2,000 compounds, 34% hits; recombinant hGIII-sPLA2, BODIPY PC-A2 QFRET fluorescence; AID 743280;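 active means mean inhibition across triplicates above the hit cutoff set in the earlier primary screen, cut at about 19% in these data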;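 further: 0% = enzyme with DMSO and 100% = DMSO wells lacking enzyme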
535nm interf: counter-screen for HGIII-sPLA2 inhibitors: 535nm fluorescence interference | AID 743282 | BODIPY FL product fluorescence interference, QFRET | shares compounds with sPLA2-III inh | inhibition, % at 12.2 µM | 2,000 compounds, 8.5% hits;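 active means average inhibition above the solvent-only control mean plus 3 SD, cut at about 6% in these data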;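 further: 0% = DMSO with substrate plus product and 100% = DMSO with substrate alone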
BODIPY interf DR: interferes with 535nm fluorescence in dose response counter-screen. 240 tested, under 10 active. IC50, µM. BODIPY FL product fluorescence interference, cell-free. shares compounds with sPLA2-III inh. AID 743455;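 active means IC50 at or below 10 µM; inactive means IC50 above 10 µM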
Starred values were filed as active, the others as inactive; . = no result shown.

SMILES	NRP1-CendR mod	PfM18AAP inh	Lipid droplet	HTR2A ag	Arrestin-AP2 inh	sPLA2-III inh	sPLA2 confirm	535nm interf	others
S=C1SC2(CCCCCC2)NC2=C1CCCCC2	-11	.	.	2	.	19*	25*	3
O=C(c1ccc(-c2cc(O)c3ncccc3c2)cc1)N1CCNCC1	-1	.	.	-6	8	23*	-11	-22
CCN(CC)S(=O)(=O)c1ccc(N/N=C(\C)c2cccnc2)nc1	5	-4	-1	5	32	-1	.	.
CCCCOc1ccc(CSC(=N)N)cc1Cl	3	3	18	-7	-6	54*	32*	-26	BODIPY interf DR=>122
Cc1cc(NS(=O)(=O)c2ccc(NC(=S)NC(=O)c3ccc(F)cc3)cc2)no1	1	-3	2	-1	32	0	.	.
O=C(O)c1cccc(Nc2ccc3nonc3c2[N+](=O)[O-])c1	2	1	-4	-2	5	20*	2	-6
COc1cccc(N2CC(=O)Nc3c(oc4nc(-c5ccccc5)cc(C)c34)C2=O)c1	-5	-2	-29	-1	4	20*	-3	-13
O=C(NCCCn1ccnc1)c1ccc(Cl)cc1	2	2	-20	-4	11	21*	-4	-6
CCOc1ccc(C(Nc2cccnc2)c2cc(Cl)c3cccnc3c2O)cc1 (configuration not stated)	-7	0	19	-15	9	24*	16	3
COC(=O)c1ccccc1NC(=O)N1c2ccccc2CC1C (configuration not stated)	2	0	-20	-6	5	0	.	.
COc1ccc(S(=O)(=O)Nc2cc(C(C)C)c(O)cc2C)cc1	12	-34	27	4	1	-21	.	.
Nc1ccc(NC(=O)c2cccs2)c(Cl)c1	1	-13	.	4	5	22*	7	2
C[C@H](CO)N1C[C@H](C)[C@@H](CN(C)C(=O)NC2CCCCC2)OCc2cn(nn2)CCCC1=O	.	.	.	.	.	15	.	.
O=c1c2ccccc2nnn1-c1ccc(Br)cc1	1	2	2	10	12	12	.	.
O=C(c1ccco1)N1CCN(C2CN(C3CCCCC3)S(=O)(=O)C2)CC1 (configuration not stated)	4	.	.	-2	.	13	.	.
COc1ccc(C(=O)NNC(=S)NC(=O)C(C)(C)C)cc1	-4	3	-6	-4	-3	23*	19*	-10
C=CCOC(=O)N[C@@H](c1coc2ccccc2c1=O)[C@@H](C)/C=C/CC(=O)OC	.	.	.	.	.	2	.	.
COC(=O)c1cccc(-n2sc3ccccc3c2=O)c1	6	.	.	10	11	13	.	.
CN(C)[C@@H]1CCN(c2ccc3c(c2)OCCCN(C2CC2)S3(=O)=O)C1	.	.	.	.	.	-1	.	.
Cc1cn2c(=O)c3ncn(C4OC(CO)C(O)C4O)c3n(C)c2n1 (configuration not stated)	.	.	.	.	.	1	.	.
CC(C)(C)n1nnnc1C(c1ccccc1)N1CCN(c2ccccc2)CC1 (configuration not stated)	-7	.	.	3	.	2	.	.
Cc1nc(N/N=C/c2cccc(F)c2)cc(N2CCOCC2)n1	-1	3	46	-5	41	14	.	.
O=c1ccn([C@@H]2O[C@H](CNCC3=Cc4cc(O)ccc4OC3)[C@@H](O)[C@H]2O)c(=O)[nH]1	-7	.	.	8	40	20*	1	-5
CCCC[C@H]1C2CC(OC(=O)Nc3ccccc3C(F)(F)F)C(C2)[C@H]2CCCCN21 (some centres not stated)	.	.	.	.	.	7	.	.
COc1ccc(-c2ccc(C(=O)Nc3cccc(N(C)C)c3)c3occc23)c(C)c1	-9	.	.	3	.	20*	16	7.7*

Screens: PubChem BioAssay, several laboratories
